We go through one compound from ChEMBL document CHEMBL4613270, “Structure-Activity Relationship Study Enables the Discovery of a Novel Berberine Analogue as the RXRα Activator to Inhibit Colon Cancer” (J Med Chem, 2020).

The structures appear in SMILES notation. The source made the active and inactive calls. The rule behind the calls is not given here.

Data set [1] has as its system KM12C. Nature of the data set: Inhibition of cell proliferation of human KM12C cells at 25 to 50 uM incubated for 15 hrs by EdU assay. Type of data set: functional, cell-based. In short, it runs like this:
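KM12C cells grown in MEM with 10% FBS, penicillin/streptomycin, nonessential amino acids and vitamins at 37 °C, 5% CO2. Proliferation was scored with an EdU incorporation kit, and cells were examined under a fluorescence microscope.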

The next data set relates to SW-620. Nature of the data set: Inhibition of cell proliferation of human SW620 cells at 40 to 80 uM incubated for 15 hrs by EdU assay. Type of data set: functional, cell-based. A digest of the protocol:
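Colon cancer cells treated for 15 h. Proliferation measured in 96-well plates using an EdU incorporation kit, with cells examined under a fluorescence microscope.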

Data set [2] deals with T1, Retinoic acid receptor RXR-alpha (Homo sapiens) (UniProt P19793).
T1 sequence (whole entry): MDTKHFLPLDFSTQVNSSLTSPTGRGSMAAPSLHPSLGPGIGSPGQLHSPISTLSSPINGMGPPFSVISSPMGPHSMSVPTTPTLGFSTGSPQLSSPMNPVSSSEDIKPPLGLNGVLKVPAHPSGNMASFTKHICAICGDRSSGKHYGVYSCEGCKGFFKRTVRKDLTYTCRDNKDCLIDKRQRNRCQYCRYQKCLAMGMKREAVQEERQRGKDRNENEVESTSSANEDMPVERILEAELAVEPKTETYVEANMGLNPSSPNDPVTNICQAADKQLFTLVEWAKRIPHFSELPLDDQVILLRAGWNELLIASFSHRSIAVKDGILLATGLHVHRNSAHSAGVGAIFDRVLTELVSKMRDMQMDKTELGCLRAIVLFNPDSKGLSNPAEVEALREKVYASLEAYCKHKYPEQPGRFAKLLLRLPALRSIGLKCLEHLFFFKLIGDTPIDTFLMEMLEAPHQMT
In words: Activation of RXRalpha in human KM12C cells assessed as […] protein expression at 25 to 50 uM incubated for 15 hrs by Western blot analysis. In kind it is cell-based.

In data set [3] the target is T1, Retinoic acid receptor RXR-alpha (Homo sapiens). Nature of the data set: Activation of RXRalpha in human HCT116 cells assessed as […] protein expression at 30 to 60 uM incubated for 15 hrs by Western blot analysis. In kind it is cell-based. To be noted: HCT-116.
For data set [4] the target is unchanged. In words: Activation of RXRalpha in human SW620 cells assessed as […] in PCNA protein expression at 40 to 80 uM incubated for 15 hrs by Western blot analysis. In kind it is cell-based. The following applies: SW-620.
The target is the same in data set [5]. Nature of the data set: Activation of RXRalpha in human KM12C cells assessed as increase transactivational activity on RXRE at 25 to 50 uM incubated for 15 hrs by luciferase reporter gene assay. Type of data set: cell-based. A digest of the protocol:
(§1)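 Endogenous RXRα transactivation on an RXRE luciferase reporter, lipofection-transfected; compound added 20 h post-transfection for 15 h; lysis in passive lysis buffer at 4 °C, 1 h; firefly and Renilla luciferase activities read by dual-luciferase assay.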
Background: In a reporter assay the amount or activity of a reporter protein is the signal.

Data set [6] shares this target. In words: Activation of RXRalpha in human HCT116 cells assessed as increase transactivational activity on RXRE at 30 to 60 uM incubated for 15 hrs by luciferase reporter gene assay. Type of data set: cell-based. The following applies: HCT-116. A digest of the protocol:
as §1

Data set [7] shares this target. In words: Activation of RXRalpha in human SW620 cells assessed as increase transactivational activity on RXRE at 40 to 80 uM incubated for 15 hrs by luciferase reporter gene assay. In kind it is cell-based. The following applies: SW-620. A digest of the protocol:
as §1

Data set [8] deals with KM12C. Nature of the data set: Inhibition of cell proliferation of human KM12C cells up to 100 uM in presence of RXRalpha shRNA incubated for 15 hrs by MTT assay. In kind it is functional, cell-based. A digest of the protocol:
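KM12C cells were transfected with control or RXRα-targeting shRNA, seeded at 1×10^4 cells/well and incubated overnight at 37 °C. Compound was then added for 15 h. MTT (5 mg/mL stock) was incubated 4 h at 37 °C, formazan dissolved in DMSO, and absorbance read at 570 nm.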
(In general: Tetrazolium dyes change colour on reduction, which living cells bring about.)

The target of data set [9] is T1, Retinoic acid receptor RXR-alpha (Homo sapiens). Nature of the data set: Activation of RXRalpha in human KM12C cells assessed as reduction in Cdc2 protein expression at 25 to 50 uM incubated for 15 hrs in presence of RXRalpha shRNA by Western blot analysis. Type of data set: cell-based. A general note: Immunoblotting shows a protein as a band on a membrane.
The target is the same in data set [10]. Nature of the data set: Activation of RXRalpha in human KM12C cells assessed as reduction in Cdc2 mRNA expression at 25 to 50 uM incubated for 15 hrs in presence of RXRalpha shRNA by real-time PCR analysis. Type of data set: cell-based.
The target is the same in data set [11]. Nature of the data set: Activation of RXRalpha in human KM12C cells assessed as reduction in c-Myc protein expression at 25 to 50 uM incubated for 15 hrs in presence of RXRalpha shRNA by Western blot analysis. In kind it is cell-based.
Data set [12] shares this target. In words: Activation of RXRalpha in human KM12C cells assessed as reduction in c-Myc mRNA expression at 25 to 50 uM incubated for 15 hrs in presence of RXRalpha shRNA by real-time PCR analysis. Type of data set: cell-based.
For data set [13] the target is unchanged. Nature of the data set: Activation of RXRalpha in human KM12C cells assessed as increase in p21 (WAF1/CIP1) protein expression at 25 to 50 uM incubated for 15 hrs in presence of RXRalpha shRNA by Western blot analysis. Type of data set: cell-based.
For data set [14] the target is unchanged. In words: Activation of RXRalpha in human KM12C cells assessed as […] crease in p21 (WAF1/CIP1) mRNA expression at 25 to 50 uM incubated for 15 hrs in presence of RXRalpha shRNA by real-time PCR analysis. In kind it is cell-based.
Data set [15] in a line: Hepatotoxicity in BALB/c mouse xenografted with human KM12C cells assessed as induction of necrotic hepatocytes at 100 mg/kg, ig dosed daily for 15 days by H and E staining. The following applies: in vivo, po, 360 h. In kind it is toxicity, organism-based.
Another data set concerns MEF. Nature of the data set: Toxicity in mouse MEF cells assessed a reduction in cell viability at 6.25 to 100 uM incubated for 15 hrs by MTT assay. Type of data set: cell-based. In short, it runs like this:
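HIEC-6 cells grown in MEM with 4% FBS, HEPES, GlutaMAX and 10 ng/mL EGF. MEF cells grown in DMEM high glucose with 10% FBS. Cells plated at 1×10⁴ per well and treated with a concentration series for 15 h. Viability read by MTT: 4 h at 37 °C, DMSO solubilization, absorbance at 570 nm.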

For the compound `COc1ccc2c(c1)CC[n+]1cc3c(OC)cccc3cc1-2.[Cl-]`, the inhibition result with KM12C [1] and with SW-620 was “Active” each time. Moreover, the outcome in data set [2], in data set [3], in [4], in data set [5], in data set [6] and in [7] was Active. Besides, in the data set on KM12C [8], the inhibition result is “inactive”. In addition, the result in [9], in [10], in [11], in [12], in data set [13] and in data set [14] was inactive. Also, the Activity result (in data set [15]; in the data set with MEF) was “Non-Toxic” each time.
